According to ChEMBL document CHEMBL1141385, “Lignans from Dysosma versipellis with inhibitory effects on prostate cancer cell lines” (J Nat Prod, 2007):

Key:
LNCaP = experiment: Cytotoxicity against androgen sensitive human LNCaP cells; type: cell-based
How it was run: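 LNCaP (androgen-sensitive human prostate cancer) cells kept as monolayers in DMEM with 10% FBS, 2 mM L-glutamine, penicillin/streptomycin, 5% CO2. Seeded at 5000 cells/well, attached overnight, then exposed to compounds or DMSO vehicle for 48 h. MTS added for 2–4 h at 37 °C; formazan absorbance read at 490 nm. At least three experiments, each in triplicate.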

PC-3 = experiment: Cytotoxicity against androgen-independent human PC3 cells; type: cell-based
How it was run: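 PC-3 (androgen-independent human prostate cancer) cells kept as monolayers in DMEM with 10% FBS, 2 mM L-glutamine, penicillin/streptomycin, 5% CO2. Plated at 3000 cells/well and left to attach overnight. Treated with compounds or DMSO vehicle for 48 h. Viability read by MTS (2–4 h, 37 °C) as absorbance at 490 nm. Run at least three times in triplicate.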

Row | Structure (SMILES) | IC50 (LNCaP) | IC50 (PC-3)
1 | COc1cc([C@@H]2c3cc4c(cc3[C@H](O)[C@H]3COC(=O)[C@H]23)OCO4)cc(OC)c1OC [PODOFILOX] | 31 nM | 34 nM
2 | COc1cc([C@@H]2c3cc4c(cc3C[C@H]3COC(=O)[C@@H]32)OCO4)cc(OC)c1O [4'-DEMETHYLDEOXYPODOPHYLLOTOXIN] | 150 nM | 140 nM
3 | COc1cc([C@@H]2c3cc4c(cc3[C@H](O)[C@H]3COC(=O)[C@H]23)OCO4)cc(OC)c1O | 56 nM | 82 nM
4 | COc1cc2c(O)c3c(c(-c4ccc5c(c4)OCO5)c2cc1OC)C(=O)OC3 [DIPHYLLIN] | 11500 nM | 7200 nM
5 | COc1cc([C@@H]2c3cc4c(cc3C[C@H]3COC(=O)[C@@H]32)OCO4)cc(OC)c1OC [DESOXYPODOPHYLLOTOXIN] | 30 nM | 32 nM
6 | COc1cc(O)cc([C@@H](O)[C@@H]2CO[C@@H](c3ccc(O)c(OC)c3)[C@@H]2CO)c1 [DYSOSMAROL] | 16000 nM | 16000 nM
